Data set [1] deals with MOLM-14. It counts as functional, cell-based. The following applies: Homo sapiens, MOLM-14, 72 h.
The test system of data set [2] is MOLM-14. It counts as cell-based. The following applies: Homo sapiens, time 2.0 hrs.
Data set [3] deals with MOLM-14. Kind of data set: Antiproliferative activity against human MOLM-14 cells harboring FLT3-D835Y mutant assessed as inhibition of cell growth incubated for 72 hrs by resazurin dye based assay. The format is functional. The following applies: MOLM-14, 72 h. In short, it runs like this:
(§1)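 Logarithmic-phase cells were seeded at 5000 per well and treated 24 h later, in triplicate, with various concentrations for 72 h. MOLM14 lines were grown in RPMI with 10 % FBS, and other lines per provider instructions, all at 37 °C and 5 % CO2. Resazurin was then added for 4–6 h and fluorescence read. GI50 was taken from percent growth versus DMSO control, fitted with a variable-slope normalized-response model; at least three runs.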
(In general: Alamar Blue is a resazurin reagent that responds to reducing activity.)

Data set [4] concerns the target High affinity nerve growth factor receptor (Homo sapiens) (UniProt P04629). Kind of data set: Inhibition of TRKA (unknown origin) at 4.5 nM incubated for 1 hr by KINOMEscan analysis relative to control. The essentials: (§2)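 Competition binding panel: DNA-tagged kinases combined with beads carrying immobilized biotinylated ligand and test compound in binding buffer (20 % SeaBlock, 0.17x PBS, 0.05 % Tween 20, 6 mM DTT). Compound diluted from 100x DMSO stocks. Incubated 1 h at room temperature with shaking, then washed. Bound kinase eluted with non-biotinylated ligand for 30 min. Kinase in eluate quantified by qPCR.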

In data set [5] the test system is MOLM-14. Kind of data set: Inhibition of ERK phosphorylation in human MOLM-14 cells at 1 times IC50 incubated for 2 hrs by Western blot analysis. It counts as cell-based. On the technique in general: A western blot detects proteins with antibodies after separation by electrophoresis.
Data set [6] relates to MOLM-14. The experiment in a line: Inhibition of ERK phosphorylation in human MOLM-14 cells at 10 times IC50 incubated for 2 hrs by Western blot analysis relative to control. It counts as cell-based.
The test system of data set [7] is K562. Kind of data set: Antiproliferative activity against human K562 cells assessed as inhibition of cell growth incubated for 72 hrs by resazurin dye based assay. The format is functional. Conditions: K562, 72 h. The essentials: as §1
In data set [8] the test system is MOLM-14. Kind of data set: Inhibition of ERK phosphorylation in human MOLM-14 cells harboring FLT3 D835Y mutant at 10 times IC50 incubated for 2 hrs by Western blot analysis relative to control. It counts as cell-based.
Data set [9] deals with MOLM-14. Kind of data set: Inhibition of ERK phosphorylation in human MOLM-14 cells harboring FLT3 D835Y mutant at 1 times IC50 incubated for 2 hrs by Western blot analysis. The format is cell-based.
The subject of data set [10] is MOLM-14. The experiment in a line: Antiproliferative activity against human MOLM-14 cells assessed as inhibition of cell growth incubated for 72 hrs by resazurin dye based assay. The format is functional. Conditions: MOLM-14, 72 h. In short, it runs like this: as §1
Data set [11] relates to MDA-MB-231. The experiment in a line: Antiproliferative activity against human MDA-MB-231 cells lacking FLT3 activating mutations assessed as inhibition of cell growth incubated for 72 hrs by resazurin dye based assay. It counts as functional. Conditions: MDA-MB-231, 72 h. In short, it runs like this: as §1
Data set [12] concerns the target Mast/stem cell growth factor receptor Kit (Homo sapiens, UniProt P10721). Kind of data set: Binding affinity to KIT (unknown origin) at 4.5 nM incubated for 1 hr by KINOMEscan analysis. The following applies: 0.0045 µM. In short, it runs like this: as §2
Data set [13] is described as follows: Cytotoxicity against HEK293 cells lacking FLT3 activating mutations assessed as inhibition of cell growth incubated for 72 hrs by resazurin dye based assay. It counts as toxicity. Conditions: human. In short, it runs like this: as §1
The target in data set [14] is T1, Receptor-type tyrosine-protein kinase FLT3 (Homo sapiens, UniProt P36888).
T1 sequence (P36888 whole entry): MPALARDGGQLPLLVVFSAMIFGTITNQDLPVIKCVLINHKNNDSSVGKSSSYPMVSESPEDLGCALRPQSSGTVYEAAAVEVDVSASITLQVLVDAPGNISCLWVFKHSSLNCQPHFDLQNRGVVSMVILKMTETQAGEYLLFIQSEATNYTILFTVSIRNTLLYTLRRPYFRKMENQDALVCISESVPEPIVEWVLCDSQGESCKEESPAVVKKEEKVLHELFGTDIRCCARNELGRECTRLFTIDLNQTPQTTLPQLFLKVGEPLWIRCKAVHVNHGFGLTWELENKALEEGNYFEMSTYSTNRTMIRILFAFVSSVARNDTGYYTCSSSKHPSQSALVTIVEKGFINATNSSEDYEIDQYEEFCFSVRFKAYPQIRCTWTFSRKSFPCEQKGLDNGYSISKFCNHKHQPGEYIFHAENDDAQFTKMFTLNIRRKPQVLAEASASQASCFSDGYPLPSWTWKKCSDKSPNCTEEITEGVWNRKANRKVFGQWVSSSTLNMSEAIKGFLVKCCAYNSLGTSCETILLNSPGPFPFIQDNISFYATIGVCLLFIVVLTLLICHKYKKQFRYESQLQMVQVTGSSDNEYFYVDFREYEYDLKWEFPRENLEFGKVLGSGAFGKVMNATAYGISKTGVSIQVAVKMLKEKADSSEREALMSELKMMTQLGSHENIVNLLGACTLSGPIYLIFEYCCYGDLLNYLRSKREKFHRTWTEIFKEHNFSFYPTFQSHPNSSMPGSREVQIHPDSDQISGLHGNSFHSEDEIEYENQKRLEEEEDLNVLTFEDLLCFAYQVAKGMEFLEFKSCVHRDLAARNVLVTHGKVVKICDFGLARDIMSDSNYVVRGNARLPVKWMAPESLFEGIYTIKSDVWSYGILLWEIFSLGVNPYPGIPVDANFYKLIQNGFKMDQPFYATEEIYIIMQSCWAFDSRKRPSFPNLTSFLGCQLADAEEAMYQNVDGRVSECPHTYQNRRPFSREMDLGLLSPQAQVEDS
The experiment in a line: Inhibition of FLT3 (unknown origin) by bioluminescent ADP-Glo assay. (In general: ADP-Glo first removes unused ATP, then detects ADP through luciferase.)

Data set [15] concerns the target Receptor-type tyrosine-protein kinase FLT3 (Homo sapiens) (UniProt P36888). Conditions: dose 4.5 nM, time 1.0 hrs.

SMILES strings stand for the structures. The source made the active and inactive calls. The calls are words filed in the database; no cut-off is given here. Bounds are passed on as bounds.

High affinity nerve growth factor receptor (Homo sapiens), sequence (P04629 33-796 limits assumed): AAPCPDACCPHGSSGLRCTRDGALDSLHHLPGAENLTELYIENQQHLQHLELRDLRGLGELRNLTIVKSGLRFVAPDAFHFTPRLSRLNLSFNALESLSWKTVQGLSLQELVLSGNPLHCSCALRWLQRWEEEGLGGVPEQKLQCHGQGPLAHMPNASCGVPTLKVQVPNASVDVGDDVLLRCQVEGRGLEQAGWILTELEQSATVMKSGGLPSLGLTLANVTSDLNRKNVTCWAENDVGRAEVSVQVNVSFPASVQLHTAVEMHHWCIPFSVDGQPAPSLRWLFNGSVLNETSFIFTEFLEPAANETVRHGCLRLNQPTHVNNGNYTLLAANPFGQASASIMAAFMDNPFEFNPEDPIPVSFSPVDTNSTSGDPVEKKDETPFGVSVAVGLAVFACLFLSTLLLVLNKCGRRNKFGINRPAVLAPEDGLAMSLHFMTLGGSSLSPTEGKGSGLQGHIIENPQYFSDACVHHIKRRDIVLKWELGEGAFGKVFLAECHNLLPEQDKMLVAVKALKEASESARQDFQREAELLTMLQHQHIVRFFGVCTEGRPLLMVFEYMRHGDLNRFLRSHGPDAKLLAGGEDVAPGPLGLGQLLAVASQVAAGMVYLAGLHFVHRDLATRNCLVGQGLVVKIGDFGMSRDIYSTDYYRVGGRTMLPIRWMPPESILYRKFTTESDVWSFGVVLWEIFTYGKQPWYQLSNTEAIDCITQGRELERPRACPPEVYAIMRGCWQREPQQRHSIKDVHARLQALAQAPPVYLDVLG
Mast/stem cell growth factor receptor Kit, sequence (P10721 whole entry): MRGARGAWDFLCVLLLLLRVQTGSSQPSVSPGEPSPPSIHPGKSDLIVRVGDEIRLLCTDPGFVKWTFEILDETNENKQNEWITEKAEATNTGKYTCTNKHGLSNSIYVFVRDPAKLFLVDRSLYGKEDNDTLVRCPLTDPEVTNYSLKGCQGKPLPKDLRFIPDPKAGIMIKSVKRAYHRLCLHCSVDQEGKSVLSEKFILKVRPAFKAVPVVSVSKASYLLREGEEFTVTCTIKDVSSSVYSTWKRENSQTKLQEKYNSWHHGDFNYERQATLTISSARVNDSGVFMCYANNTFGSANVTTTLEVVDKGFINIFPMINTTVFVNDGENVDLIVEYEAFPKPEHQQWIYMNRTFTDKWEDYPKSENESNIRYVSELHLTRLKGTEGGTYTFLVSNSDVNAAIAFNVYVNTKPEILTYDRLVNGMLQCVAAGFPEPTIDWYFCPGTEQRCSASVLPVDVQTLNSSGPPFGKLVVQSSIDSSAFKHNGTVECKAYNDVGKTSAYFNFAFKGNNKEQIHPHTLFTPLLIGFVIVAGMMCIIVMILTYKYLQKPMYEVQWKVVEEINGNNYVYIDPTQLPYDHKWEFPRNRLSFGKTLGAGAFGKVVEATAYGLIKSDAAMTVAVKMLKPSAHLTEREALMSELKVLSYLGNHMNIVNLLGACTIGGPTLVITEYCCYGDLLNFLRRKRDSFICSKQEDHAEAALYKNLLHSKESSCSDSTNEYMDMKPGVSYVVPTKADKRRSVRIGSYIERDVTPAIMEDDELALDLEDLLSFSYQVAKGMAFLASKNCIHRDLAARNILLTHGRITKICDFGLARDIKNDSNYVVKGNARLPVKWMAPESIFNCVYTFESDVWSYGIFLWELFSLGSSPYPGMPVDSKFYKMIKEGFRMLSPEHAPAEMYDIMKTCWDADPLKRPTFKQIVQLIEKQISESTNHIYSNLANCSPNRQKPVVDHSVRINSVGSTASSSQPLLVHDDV

One may read the IC50 as the concentration that inhibits the measured activity by half. In general, inhibition refers to the share of the control response that was lost under treatment. For `Cn1cc(-c2ccn3c(-c4cccc(Nc5ccc(S(C)(=O)=O)cc5)n4)cnc3c2)cn1`, the IC50 is 0.00834 µM in [1]; 0.00316 µM in [3]; over 1 µM in [7]; 0.00455 µM in data set [10]; over 1 µM in data set [11]; 0.00794 µM in data set [14]. In addition, the inhibition result in data set [2], in [5] and in data set [9] was “Active” throughout. Further, the inhibition in data set [4] is over 65%; in data set [6] it was 100%; in data set [8] it was 100%; in data set [15] it was over 65%. The “inhibition (INH)” value in data set [12] is recorded as “Not Active”. Moreover, the concentration for half-maximal inhibition (IC50) at 72 h in data set [13] was over 1 µM.

On to `COc1ccc(Nc2cccc(-c3cnc4cc(-c5cnn(C)c5)ccn34)n2)cc1OC`, for which the half-maximal inhibitory concentration (IC50) in data set [1] was 0.014 µM; in data set [3], 0.00464 µM; in data set [7], 0.969 µM; in [10], 0.00249 µM; in data set [11], over 1 µM; in data set [14] it was 0.00663 µM. For the same compound, the IC50 at 72 h in data set [13] was over 1 µM.

Take `COc1cc(Nc2cccc(-c3cnc4cc(-c5ccc(S(C)(=O)=O)cc5)ccn34)n2)cc(OC)c1OC`: the IC50 in data set [1] is 0.13 µM; in data set [3] it was 0.0439 µM; in [7], over 1 µM; in data set [11], over 1 µM; in data set [14], 0.0946 µM. Besides, the half-maximal inhibitory concentration (IC50) at 72 h in data set [13] was over 1 µM.

With `Cn1cc(-c2ccn3c(-c4cccc(Nc5cccc(C(C)(C)C)c5)n4)cnc3c2)cn1`, the IC50 in [1] is 0.412 µM; in data set [3], 0.265 µM; in data set [7] it was over 1 µM; in [10], 0.154 µM; in data set [11] it was over 1 µM; in data set [14] it was 0.288 µM. Further, the half-inhibitory concentration (IC50) at 72 h in data set [13] stood at 0.993 µM.

For the origin of these results see ChEMBL document CHEMBL5528013 (Eur J Med Chem, 2024).
